INS promoter act: activators of insulin promoter-driven GFP, primary screen, imaging, TRM-6 cells, eGFP reporter, cell count; AID 1296, 2008; 130,000 compounds, 0.81% hits; plate-scaled: unstimulated 0, stimulated control 100; activation, % at 2 µM;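 active = activation at 2 µM above a set limit, confirmed on inspection of the cell images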;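 note: share of cells whose green reporter signal exceeds an intensity cutoff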
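material = TRM-6 human fetal islet cells, insulin promoter–eGFP reporter | input = 1,000 TRM-6 cells seeded per well | benchmarks = stimulated versus unstimulated wells as plate controls | measured by = automated fluorescence imaging of paraformaldehyde-fixed, Hoechst-counterstained cells, green channel | schedule = compound exposure 48 h, 37 °C | reagent = tamoxifen at 0.75 µM added at seeding for reporter induction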
* = called active by the depositor; [ ] = remark or other dose. Many of the other results were omitted from the sample, so hits are more common in it than they were.

SMILES	INS promoter act
Cc1ccnc(N(C(=O)c2cccs2)C(=O)c2cccs2)c1	84*
CCN(CC)S(=O)(=O)c1ccc(NC2c3ncccc3C(=O)N2Cc2ccccc2)cc1 (centres undefined)	7
CCCCn1c(CN(C)Cc2ccccc2)nc2c1c(=O)n(C)c(=O)n2C	-71
CCOC(=O)CSc1nc(C(C)(C)C)cc(C(F)(F)F)c1C#N	-7
O=C(Nc1cc(C(F)(F)F)ccc1-n1cncn1)c1ccc(-c2ccccc2)cc1	78*
Cc1cc([N+](=O)[O-])nn1CC(=O)NCc1ccco1	0
CCOC(=O)c1sc(=S)n(-c2ccccc2)c1N(C(C)=O)C(C)=O	147
CC(=O)Nc1ccc(S(=O)(=O)NC(C)C(=O)NCCc2ccc(F)cc2)cc1 (centres undefined)	123
COc1cc2nc(C3CCC3)nc(N3CCN(c4ccccc4OC)CC3)c2cc1OC	0
Cc1cc(C)c(NC(=O)Nc2ccccc2)c(Cl)c1	0
O=C(CSc1nnnn1C1CCCC1)Nc1cccc(NC(=O)c2ccco2)c1	830*
COC(=O)Cn1c(=NC(=O)c2cc(OC)cc(OC)c2)sc2cc(OC)ccc21	-3
COCCN(C(=S)Nc1ccc(C)cc1C)C(C)c1ccco1 (centres undefined)	0
Cc1ccc2nsnc2c1S(=O)(=O)NCc1ccc2c(c1)OCO2	0
CCOc1ccc(OCCC(=O)Nc2ccc(F)cc2C)cc1	-7
CC(C)C[C@H](NC(=O)OC(C)(C)C)c1n[nH]c(=S)n1N	7
Cc1ccccc1Nc1nc(N)nc(CN(C)Cc2ccccc2Cl)n1	0
Cc1ccccc1C(=O)O/N=C(\N)c1ccncc1	508*
O=C(NCCN1CCCCCC1)c1ccc(N2CCCC2=O)cc1	-9
Cc1cc(NC(=O)CSc2nc3ccsc3c(=O)n2NC(=O)c2ccccc2)no1	436*
CC(c1ccccn1)N(CCN(C)C)C(=S)Nc1cccc(F)c1 (centres undefined)	10
C/C(N)=C(/C#N)C(=O)CSc1nnc(COc2cc(C)ccc2C)o1	3
CC1CCc2sc(C(=O)N/N=C/c3ccc([N+](=O)[O-])cc3)cc2C1 (centres undefined)	-6
Cc1ccc(-n2c(CNc3ccc(F)cc3)nnc2SCC(=O)N2CCCC2)cc1	162*
COC(=O)C1=C(C(=O)OC)C(c2ccccc2O)c2sc(=O)[nH]c2S1 (centres undefined)	0
SMILES	INS promoter act
O=[N+]([O-])c1ccc(Cl)c(/C=N/NC(=S)Nc2ccccc2)c1	5
O=C(Nc1cccc(-c2nc3cccnc3s2)c1)c1ccco1	481*
S=C(NCCCn1ccnc1)NC1CCCCC1	-3
O=S(=O)(/N=C(/Nc1ccccn1)c1ccccc1)c1ccccc1	196*
Cc1ccc(OCC(=O)N2c3ccccc3CC2C)c([N+](=O)[O-])n1 (centres undefined)	-7
CC(C)N1CC=C2C(C#N)=C(N)C(C#N)(C#N)[C@H](c3ccoc3)[C@H]2C1	161*
O=c1c2ccccc2nnn1CSc1nnc(-c2cccs2)n1Cc1ccccc1	4
CCCC1CCc2c(sc(N)c2C(N)=O)C1 (centres undefined)	10
Cc1ccc(C)c(NC(=O)CNS(=O)(=O)c2ccccc2)c1	-71
O=C(CCCn1cnc([N+](=O)[O-])n1)Nc1cccc(O)c1	0
CCC(=O)NC(Nc1ncc(C)s1)(C(=O)OC)C(F)(F)F (centres undefined)	300
Cc1ccc(-c2noc(CN(C(=O)c3cccs3)C(C)C)n2)cc1	9
COc1ccccc1NS(=O)(=O)c1cc([N+](=O)[O-])ccc1N/N=C/c1c(C)[nH]c2ccccc12	260*
O=[N+]([O-])c1ccc(NCCCNS(=O)(=O)c2ccccc2)cc1	-9
CCSc1nnc(-c2ccc(S(=O)(=O)N3CCCC3)cc2)n1C	0
O=C(Nc1cccc(C(F)(F)F)c1)n1cc(-c2ccccn2)c(N2CCOCC2)n1	9
CC1(C)Cc2ccccc2/C(=C/C(=O)N2CCCCCC2)N1	557*
COc1ccc(CNC(=O)C(c2ccco2)N(Cc2cccs2)C(=O)Cc2cccs2)cc1 (centres undefined)	80*
Cc1nnc(SCc2c(Cl)cccc2[N+](=O)[O-])s1	10
CC1CC(C)(C)NC(=S)N1CCCC(=O)N1CCN(c2ccc(F)cc2)CC1 (centres undefined)	-3
CCCN(Cc1cc2cc(C)ccc2[nH]c1=O)S(C)(=O)=O	-92
CCC(=O)Oc1ccc(C(=O)Nc2ccc3c(c2)C(=O)N(C2CCCCC2)C3=O)cc1	7
NC(=O)C(c1ccccc1)C1CCCC1 (centres undefined)	106
Cc1noc(C)c1CSc1nnc(C)c(=O)[nH]1	-78
CCc1ccc(-n2c(C)cc(/C=N/NC(=O)OC)c2C)cc1	-8
SMILES	INS promoter act
COc1cc2c(cc1NC(=O)c1cncc(Br)c1)oc1ccccc12	444*
COc1ccc(OC)c(S(=O)(=O)Nc2cccc(F)c2)c1	-4
Cc1no[n+]([O-])c1COc1ccc(/C=N/n2nnnc2N)cc1	0
O=C(NCCN1CCOCC1)C1CCN(S(=O)(=O)N2CCCC2)CC1	7
CCOC(=O)CSc1ncc(-c2ccc([N+](=O)[O-])cc2)[nH]1	-3
O=C(NCCCn1ccnc1)c1cccc(S(=O)(=O)NCc2ccccc2)c1	400*
CCOC(=O)C1CCCN(C2CC(=O)N(c3ccccc3)C2=O)C1 (centres undefined)	0
CC1=NN(c2ccccc2)C(=O)/C1=C/C=C/c1ccc(N(C)C)cc1	0
Cc1oc(-c2ccccc2F)nc1CN1CCC(C(=O)NC2CCCc3ccccc32)CC1 (centres undefined)	-86
COc1ccc(CNC(=O)C(c2ccncc2)N(C(=O)Cc2cccs2)c2ccc(C)cc2)cc1 (centres undefined)	0
N#C/C(=C\C1=C(N2CCOCC2)C(=C/c2cccc([N+](=O)[O-])c2)/CC1)C(=O)Nc1ccccc1F	614*
OCCN1CCN(c2cc(-c3ccccc3)c3ccccc3n2)CC1	5
Cc1cccc(S(=O)(=O)NCCC(=O)OCC(=O)Nc2ccc(C#N)cc2)c1	-10
CSc1nc2c(c(=O)[nH]1)C(c1cccc(Br)c1)CC(=O)N2 (centres undefined)	-9
CC(C(=O)Nc1cc([N+](=O)[O-])ccc1Cl)N1CCN(c2ccc(O)cc2)CC1 (centres undefined)	-72
COc1ccc(Nc2nc(-c3cccs3)cs2)c(OC)c1	592*
O=c1c2ccccc2nc(-c2ccco2)n1Cc1ccccc1	0
Cc1ccc(SCC(=O)NC(=O)NCc2ccccc2)c(C)c1	8
c1ccc(CC(Nc2ccccn2)c2ccccc2)cc1 (centres undefined)	0
CCn1cc(C(=O)OCC(=O)Nc2c(C)cccc2C)c(=O)c2ccc(C)nc21	6
Nc1ccc2c(c1)C(=O)C(=O)c1ccccc1-2	239*
CCN(CC)c1ccc(/C=C(/C#N)C(=O)NCc2ccccc2)o1	169
C/C=C/C=N/Nc1nc(C)cc(=O)[nH]1	6
CN(C)CCCNc1cn[nH]c(=O)c1Cl	9
O=C(NCCCCNC(=O)c1ccc(Br)s1)c1ccc(Br)s1	5
CC(=O)Nc1ccc(NC(=O)C(C)O/N=C/c2cccc([N+](=O)[O-])c2)cc1 (centres undefined)	-8
Cc1c(NC(=O)COC(=O)CCC(=O)c2ccc(Cl)cc2)c(=O)n(-c2ccccc2)n1C	8
C[N+]1(CCC(=O)c2ccccc2)CCCCC1	-64

High-throughput results from PubChem.
